Assay outcomes as filed in PubChem BioAssay.
Hits are enriched below; roughly 1.5% of the tested compounds scored in any of these assays.
NR2E3 ag-1 – human photoreceptor-specific nuclear receptor agonism; Q9Y5X4; inhibition of corepressor binding, % at 3.98 µM; CHO-S Gal4-NCOR/VP16-NR2E3 two-hybrid, luciferase; actives 0.35% (n = 360,000);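 active = inhibition above the mean of all tested compounds plus 3 SD, cut at about 70% in these data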;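 note: 0% = DMSO with NR2E3 transfected cells and 100% = cells lacking NR2E3 construct; higher means lower luciferase signal from less NR2E3 corepressor binding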
PG9 binder – small molecules binding HIV-1 gp120 antibody PG9; TR-FRET gp120-PG9 antibody binding; inhibition, % at 6.7 µM; actives 0.43% (n = 360,000); in the data active = inhibition above about 8.5%
NR2E3 ag-2 – NR2E3 (human) agonism; Q9Y5X4; GST-NR2E3/biotin-RetCOR TR-FRET, 1536-well; inhibition of corepressor binding, % at 4.78 µM; actives 0.12% (n = 320,000);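 active = percent inhibition above the cutoff of mean plus 3 SD of all tested compounds, set per screening campaign, cut at about 20% in these data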;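 note: 0% = DMSO wells and 100% = biotin wells as full block of FRET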
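system = GST-tagged NR2E3 plus biotinylated RetCOR corepressor | input = 1.35 nM GST-NR2E3 | also added = 7 nM biotin-RetCOR | schedule = 5 h incubation at 4 °C | measured by = TR-FRET with europium anti-GST and streptavidin-D2, 340 nm excitation | read-out = percent loss of FRET ratio relative to control wells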
NR1D1 modulator – Rev-erb alpha (human) modulation; Rev-erbα–FITC-DNA binding, fluorescence polarization, 90 min; activity, % at 10 µM; actives 0.79% (n = 370,000); AID 1259318;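 active = activity above about 14%, limit read from the data; passing the limit was not always enough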;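 note: 0% = DMSO wells with 35 nM protein and 100% = DMSO wells with 750 nM protein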
Target sequence (P20393 whole entry, looked up): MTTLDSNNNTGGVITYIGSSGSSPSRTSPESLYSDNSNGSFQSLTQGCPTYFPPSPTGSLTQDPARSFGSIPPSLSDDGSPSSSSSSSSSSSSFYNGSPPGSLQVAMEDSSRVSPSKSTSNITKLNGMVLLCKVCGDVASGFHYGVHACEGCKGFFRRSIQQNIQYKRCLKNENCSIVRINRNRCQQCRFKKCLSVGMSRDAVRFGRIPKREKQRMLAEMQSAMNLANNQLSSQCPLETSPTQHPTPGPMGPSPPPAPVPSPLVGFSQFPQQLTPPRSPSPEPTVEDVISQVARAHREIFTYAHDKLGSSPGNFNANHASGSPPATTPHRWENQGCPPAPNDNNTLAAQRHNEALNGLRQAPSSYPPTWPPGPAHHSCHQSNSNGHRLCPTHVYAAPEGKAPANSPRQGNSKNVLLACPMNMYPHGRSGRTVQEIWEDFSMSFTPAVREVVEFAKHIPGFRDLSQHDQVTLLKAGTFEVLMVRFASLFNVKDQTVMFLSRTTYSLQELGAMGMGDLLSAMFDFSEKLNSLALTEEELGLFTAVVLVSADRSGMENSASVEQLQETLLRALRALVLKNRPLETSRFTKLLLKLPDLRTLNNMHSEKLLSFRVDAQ
NR2E3 ag confirm – NR2E3 agonism confirmed in two-hybrid assay | inhibition, % at 3.98 µM | AID 624378 | CHO-S mammalian two-hybrid NR2E3-NCOR, luciferase luminescence | shares compounds with NR2E3 ag-1 | actives 51% (n = 2,300);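 active = average inhibition above a cutoff equal to the mean inhibition of all tested compounds plus one SD, cut at about 70% in these data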;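 note: 0% = DMSO in NR2E3 cells and 100% = DMSO in cells lacking NR2E3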
VP16 counter – GAL4-VP16 reporter inhibition in NR2E3 agonist counterscreen | AID 624379 | CHO-S GAL4-VP16 luciferase reporter, luminescence | shares compounds with NR2E3 ag-1 | actives 29% (n = 2,300) | inhibition, % at 3.98 µM;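 active = mean inhibition above a cutoff equal to the average over all tested compounds plus one standard deviation, cut at about 70% in these data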;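 note: luciferase from a UAS reporter driven by GAL4-VP16 transactivation; 0% = DMSO with VP16-transfected cells and 100% = DMSO with cells lacking VP16; higher means less reporter light so more repression of VP16 activity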
* marks the source's active call; other numbers are inactive results; . = no result given.

SMILES	NR2E3 ag-1	PG9 binder	NR2E3 ag-2	NR1D1 modulator	NR2E3 ag confirm	VP16 counter
Cc1ccc(NC(=S)NNC(=O)c2cnccn2)cc1	.	.	.	2.8	.	.
COc1ccc(S(=O)(=O)Nc2ccc(CC#N)cc2)cc1	-5.4	-1.3	1.4	4.2	.	.
COc1ccc(CCNC(=O)CSc2ncc(C(=O)Nc3ccccc3)c(=O)n2C)cc1	23.9	-1.1	-1.5	12.3	.	.
COc1ccccc1OCC(=O)Nc1cccc(-c2nnc(-c3ccco3)o2)c1	-57.0	-0.5	3.0	6.4	.	.
COc1ccc(N2C(=O)c3cc4ccccc4cc3C2=O)cc1	-16.8	-1.2	0.7	10.9	.	.
Cc1cccc(-c2cccc3c4c([nH]c23)[C@@H]2C[C@H](N(C)C(=O)c3cccc(Cl)c3)[C@H]([C@H](C)O)CN2CC4)c1	.	.	.	-1.8	.	.
CCCCCCCCn1c(=O)c(C(=O)OC)c(N)c2ccccc21	58.0	-0.4	1.8	-5.0	85.0*	49.6
c1ccc(CCNc2ncnc3ccccc23)cc1	49.7	0.7	3.2	1.6	88.7*	70.3
COc1ccc(CCNC(=O)C2CC3Cn4c(nc5cc6ccccc6cc54)C3N2C)cc1 (stereo not given)	53.4	0.8	-3.3	-4.6	31.8	34.5
COc1ccc(CCNc2ncnc3c2oc2ccccc23)cc1OC	89.7*	2.7	1.4	.	96.7*	86.5*
c1ccc(-c2cc(CSc3nc4ccccc4[nH]3)on2)cc1	63.0	-0.2	0.1	-3.1	83.3*	50.7
Cc1ccc(C)c(S(=O)(=O)N2CCN(C(=O)C3CCN(c4ncnc5sc(C)c(C)c45)CC3)CC2)c1	78.1*	0.4	3.4	-2.7	67.4	62.6
FC(F)(F)c1nc(N2CCCC2)ncc1-c1nnnn1-c1ccccc1	65.2	0.0	-3.3	-2.9	75.0*	59.7
CC1CCCC=CC2CC(OC(=O)CN(C)C)CC2C(O)C=CC(=O)O1 (stereo not given)	68.1	0.3	.	6.1	98.5*	66.5
CCC[C@@H](/C=C/C(=O)OC(C)(C)C)Sc1ccccc1OC	.	.	.	10.9	.	.
Cc1ccc(S(=O)(=O)N(C)[C@H]2C[C@H]3c4cc(-c5ccccc5C)ccc4CCN3C[C@H]2[C@H](C)O)cc1	.	.	.	-4.9	.	.
Cc1nc(SCc2ccc(Cl)c(Cl)c2)ncc1C(=O)O	58.9	-0.4	2.8	5.1	13.6	27.0
O=C(Nc1nnc(SCc2ccc(F)cc2)s1)c1ccccn1	64.9	0.4	.	-0.6	48.9	4.7
CC(=O)CC[C@H]1CC[C@]2(CCCN(C(=O)c3ccco3)C2)O1	.	.	.	6.3	.	.
CC(=O)N1CCCN(C(=O)CCn2nnc3ccccc32)CC1	.	.	.	-4.8	.	.
CCCc1nc2ccccc2c(=O)n1CC(=O)c1ccccc1	-0.3	-2.5	-0.1	-2.0	.	.
COc1ccc(CN(C)C(=O)c2cc(-c3ccccc3)nc3ccc(C)cc23)c(OC)c1	-7.4	-0.8	.	5.6	.	.
C=C1C(=O)[C@@]23[C@H](O)C[C@@H]4C(C)(C)CC[C@H](O)[C@@]4(C)[C@@H]2CC[C@@H]1[C@H]3O	65.8	-0.7	5.6	-4.5	-12.8	-91.9
COc1ccc(C2C(C(=O)Nc3ccc(F)cc3)CCC(=O)N2c2ccc(OC)cc2)cc1 (stereo not given)	.	.	.	2.3	.	.
Cc1ccc2nc(-c3ccc(NC(=O)CSc4nnc(-c5cc(-c6ccc(F)cc6)n[nH]5)n4N)cc3)sc2c1	.	.	.	9.3	.	.
SMILES	NR2E3 ag-1	PG9 binder	NR2E3 ag-2	NR1D1 modulator	NR2E3 ag confirm	VP16 counter
C#Cc1cccc(Nc2nc(NCc3ccccc3OC)nc3ccsc23)c1	68.3	0.5	.	0.0	91.8*	75.0*
COc1ccccc1CNc1nc(NCc2cccc(OC)c2OC)c2sccc2n1	21.1	-0.9	.	0.1	.	.
COCCn1c(-c2ccccc2)nc2c(c(=O)c3ccccc3n2C)c1=O	.	.	-5.4	.	.	.
O=S(=O)(Nc1cccnc1Cl)c1ccc(-c2ccccc2)cc1	64.5	-0.3	0.0	-1.7	53.2	44.7
COc1cccc(OC)c1OCCCCCc1c(C)n[nH]c1C	52.9	0.8	3.3	-2.0	25.1	7.5
C=CCn1c(O)c(N=NC(=S)Nc2cccc(OC)c2)c2ccccc21	77.0*	-2.0	-0.5	-3.3	31.3	35.1
O=C(Nc1ccc(F)cc1)OCCN1C(=O)CCC12CCC(c1ccc(Cl)cc1)CC2 (stereo not given)	.	.	.	2.9	.	.
COc1cnc(-c2ccccn2)nc1Oc1ccc(Cl)cc1	79.3*	-0.9	-1.5	-0.9	23.8	-24.8
COc1ccc(C[C@@H]2OC3(C=CC(=O)C=C3)O[C@H]2Cc2ccc(OC)cc2)cc1	96.6*	.	.	.	96.4*	53.8
CCNc1nc(NCC)nc(-n2nc(C)cc2C)n1	54.6	0.9	1.0	-1.5	-4.9	-7.7
Cc1ccc(OCc2nnc(SCc3nc4ccccc4[nH]3)n2Cc2ccco2)cc1	49.0	-0.9	-4.5	3.4	65.9	65.0
[O-][n+]1c2c(c3c4non(O)c4ccc31)CCCC2	69.7	-2.6	-3.1	-0.1	64.8	36.0
CCCOC(=O)CSc1nc(N)c(C#N)c(-c2ccco2)c1C#N	-1.3	-0.2	2.3	-1.7	.	.
Cc1ccnc2c1ccc1cccnc12	74.3*	0.5	.	1.4	17.3	-10.7
Cc1[nH]c2ccccc2c(=O)c1C(=O)/C=C/c1ccccc1	64.8	-0.4	-4.4	1.6	29.6	60.1
COCCn1c(C)cc(C(=O)COc2ccc(C)nc2[N+](=O)[O-])c1C	63.1	-3.3	-0.1	0.8	76.9*	43.8
NC1=C(Cl)C(=O)c2ccc(S(N)(=O)=O)cc2C1=O	71.5*	-17.4	.	-13.9	9.7	18.9
O=c1cc(CCl)[nH]c2nc3ccccc3n12	17.4	-1.7	1.3	-4.0	.	.
C1CCC(NC2=NCCO2)CC1	-23.4	-1.0	.	1.7	.	.
CN(Cc1ccccc1)S(=O)(=O)c1cccc(C(=O)OCc2ccc(Oc3ccccc3)cc2)c1	.	.	.	-1.8	.	.
CCN(CC)C(=O)c1cccc(-c2csc(C(C)(O)c3ccc(F)c(F)c3)n2)c1 (stereo not given)	51.2	.	.	.	41.8	39.1
O=S(=O)(c1ccc(Cl)nc1)N1CCC(Cc2ccccc2)CC1	32.6	0.3	.	-0.3	.	.
OC[C@@H]1CN(Cc2ccc(-c3ccccc3)cc2)C[C@H](n2cnc3c(NC4CCC4)ncnc32)O1	80.0*	-2.5	.	-2.4	91.2*	78.8*
FC(F)(F)c1ccccc1NC(=S)OCCN1CCCC12CCC(c1ccccc1)CC2 (stereo not given)	.	.	.	-4.4	.	.
O=S(=O)(Nc1cc(Cl)ccc1-n1cncn1)c1cc(Br)ccc1Br	91.7*	-1.2	0.1	2.1	99.1*	85.3*
COc1ccc(CNC(=S)OC2CCC23CCC(c2ccccc2)CC3)cc1 (stereo not given)	.	.	.	7.0	.	.
